Screening data deposited in PubChem by several laboratories.
Hsp70 activator: Hsp70 transcriptional activators, primary screen, cell-based, HeLa, Hsp70 promoter luciferase, luminescence, 10 µM; HeLa Hsp70 promoter luciferase reporter; scaled: vehicle 0, proteasome-inhibitor control 100%; activation, % at 10 µM; 0.04% of 200,000 active; AID 1203, 2008;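 active = activation above the mean across all tested compounds plus 3 SD, cutoff set per campaign, cut at about 5.5% in these data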
HSF1 inhib: HSF1 inhibitors in luciferase reporter cells, primary screen, cell-based, NIH3T3, luminescence | NIH3T3-HGL HSE-luciferase, MG132-induced, luminescence 8 h; active compounds read low | activity change, negative = inhibition, % at 7.5 µM (by protocol) | 0.77% of 300,000 active;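 active = more than half of replicate wells show activity change below -50%, luminescence cut by over half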;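 note: luciferase reports HSF-1 transcriptional activity via heat shock element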
HSF1 activator: HSF-1 activators, primary screen, NIH3T3-HGL cells, MG132 stress, luminescence, single point; 1.7% of 300,000 active; AID 504408, 2011; NIH3T3-HGL HSF-1 luciferase reporter, 8 h; 100% = twice DMSO control signal; activation, % at 9 µM;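 active = mean replicate activation of at least 50% with a set share of replicates each reaching 50%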
T cruzi inh: inhibitors of intracellular T. cruzi growth, primary screen, luminescence, NIH3T3 host cells. T. cruzi beta-gal in NIH3T3, 90 h. inhibition, % (concentration not given with the values). 1.4% of 300,000 active. AID 1885, 2009;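 active = mean inhibition across valid replicates above about 55%, limit read from the data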;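 note: signal also drops with host cell toxicity which is not excluded here; higher percent means less beta-gal luminescence so fewer parasites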
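Assay system: NIH/3T3 fibroblasts plus reporter T. cruzi. Amount: NIH/3T3 cells, 5,000 per well. Buffer or medium: DMEM, 2% fetal bovine serum. Doses: compound pinned at 50 nL/well, DMSO. Schedule: ≥90 h infection period, 3 h prior cell attachment. Signal: luminescent β-galactosidase signal after 60 min lysis. Read-out: parasite load inhibition, %.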
L major viab: Leishmania major promastigote growth inhibition, primary screen | inhibition, % at 10 µM | AID 1063, 2008 | Leishmania major promastigotes, resazurin fluorescence viability | 9% of 200,000 active; in the data active = inhibition above about 50%;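 note: promastigotes grown with compound for 44 hours at 28 °C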
Numbers stand for hits; – = inactive; · = no result given. The entries come from a sample that favours hits as a whole.

SMILES	Hsp70 activator	HSF1 inhib	HSF1 activator	T cruzi inh	L major viab
CN(C)CCCNc1cn[nH]c(=O)c1Cl	–	–	–	70	–
CC(=O)C1=C(C)NC2(O)c3ccccc3C(=O)C12O (stereo not given)	–	–	62	–	–
CCOC(=O)c1c(NC(=O)COc2cccc3c2CCN(CC)C3=O)sc2c1CCC2	–	–	–	–	59
CCc1ccc(-c2nc(CN3CCC(C(=O)N4CCN(c5ccccn5)CC4)CC3)c(C)o2)cc1	–	·	·	·	84
CN(NC1OC(=O)c2ccccc21)c1ccc(C(F)(F)F)cc1[N+](=O)[O-] (stereo not given)	·	-59	–	–	·
O=C(Cc1cccc(F)c1F)NC1CCCN(Cc2ccc(Cl)cc2)C1 (stereo not given)	·	–	–	–	·
Cc1cccc(NC(=O)[C@H](Cc2ccccc2)NC(=O)OCc2ccccc2)c1	–	–	–	–	71
CC1CCc2sc(C(=O)N(C)CC(=O)Nc3ccc(N4CCOCC4)cc3)cc2C1 (stereo not given)	·	–	–	–	·
COc1ccc(S(=O)(=O)N(C)c2ccc(C(=O)NCc3ccccn3)cc2)cc1OC	·	–	–	–	·
Cc1ccccc1NS(=O)(=O)c1cc(C(=O)Nc2cccc([N+](=O)[O-])c2)ccc1C	–	–	–	–	72
Cc1nc(SCC(=O)c2cccc([N+](=O)[O-])c2)n[nH]1	–	–	–	–	–
Cc1ccc(N2CN(Cc3ccco3)CNC2=S)c(C)c1	–	–	–	–	–
COc1ccc(Nc2cc(Cl)nc(N)n2)cc1OC	–	–	–	–	–
COc1ccc(CNCC(O)COc2ccc(C(C)(C)c3ccccc3)cc2)cc1 (stereo not given)	·	–	194	–	·
CCOc1ccc(OCCC(=O)OCC(=O)NNC(=O)c2ccccc2)cc1	·	–	–	–	·
COc1ccccc1CNC(=O)CCS(=O)(=O)Cc1ccc(C)cc1	·	–	–	–	·
CCn1c(C(=O)O)c(CC(=O)Nc2ccccc2OC)c2ccccc21	·	–	–	–	·
COc1c(F)cc2[nH]c3c(c2c1F)CCNC3=O	·	–	–	–	·
Cc1ccc(C(=O)OCC(=O)c2cc(C)n(CC3CCCO3)c2C)cc1 (stereo not given)	–	–	–	–	–
Cc1ccc2oc(=O)cc(CN3CCCCC3)c2c1	·	–	–	–	·
c1ccc2cc(OCCCn3ccnc3)ccc2c1	·	–	–	63	·
O=C(Oc1ccc(NC2=C(Cl)C(=O)c3ccccc3C2=O)cc1)c1ccc([N+](=O)[O-])cc1	–	–	–	63	–
Cc1ccc(C)c2sc(N3CCN(C(=O)c4ccc([N+](=O)[O-])o4)CC3)nc12	·	–	–	–	·
Nc1cccc2c1C(=O)N(C(=O)/C=C/c1cccc(F)c1)C2=O	–	–	–	–	–
CC1CC(=O)C(C2c3ccccc3CCN2C(=O)CCl)C(=O)C1 (stereo not given)	–	–	–	–	51
SMILES	Hsp70 activator	HSF1 inhib	HSF1 activator	T cruzi inh	L major viab
Cc1cccc(NS(=O)(=O)c2cc3c4c(c2)CCN4C(=O)CC3)c1C	·	–	–	–	·
COC(=O)c1ccc(NC(=S)NC2CC3CCC2C3)cc1 (stereo not given)	–	–	–	–	73.1
O=C(Nc1nc(-c2ccccc2)cs1)C1CCCN(S(=O)(=O)c2cccc([N+](=O)[O-])c2)C1 (stereo not given)	–	–	–	74	93
COc1cccc(CN2CC(C(=O)N(C)C3CCOCC3)CCC2=O)c1 (stereo not given)	·	–	–	–	·
O=C(Cc1ccc(Br)c2ccccc12)N/N=C/c1ccccn1	–	–	–	–	–
Cc1ccccc1C(=O)Nc1ccc(C(=O)N/N=C/c2ccc(O)c(Br)c2)cc1	–	–	–	–	–
CN(C)c1ccc(C(C(=O)NCc2ccccc2)N(Cc2cccnc2)C(=O)c2snc(C(N)=O)c2N)cc1 (stereo not given)	·	–	–	–	·
CCn1c2ccccc2c2cc(CNCc3ccc(OC)cc3OC)ccc21	–	–	–	–	80.8
O=C1CC(N(Cc2ccc3c(c2)OCO3)C(=O)Nc2ccc(F)cc2)C(=O)N1c1ccccc1 (stereo not given)	–	–	56.9	–	–
O=C(Nc1nc2ccccc2[nH]1)c1ccccc1F	–	-74.6	–	–	–
CN(NC1OC(=O)c2ccccc21)c1ccc(Cl)cc1[N+](=O)[O-] (stereo not given)	·	–	–	–	·
COc1cccc(C(C(=O)NC(C)(C)C)N(C(=O)CCC(=O)Nc2cc(C)on2)c2ccc3c(c2)OCCO3)c1OC (stereo not given)	·	–	–	–	·
Cc1c(C(=O)N2CC3(CC(c4cccc(NC(=O)CC(c5ccccc5)c5ccccc5)c4)=NO3)C[C@@H]2C(N)=O)cc([N+](=O)[O-])cc1[N+](=O)[O-] (stereo not given in full)	·	–	–	67.2	·
Cc1c(C(=O)N2CCCCC2)c(S(=O)(=O)NCc2ccc(Cl)cc2)c(C)n1C	·	–	–	–	·
COc1ccc(C(O)P(=O)(OC(C)C)c2ccc(N(C)C)cc2)c(OC)c1 (stereo not given)	·	–	–	–	·
COc1ccc(C(=O)NCCc2nnc(SCC(=O)Nc3ccccc3F)n2C)cc1	–	–	–	–	–
O=[N+]([O-])CC1(n2nc3ccccc3n2)CCCCC1	·	–	–	–	·
CC(=O)N1c2ccccc2C(=O)C1N(C)c1ccc(C)cc1 (stereo not given)	·	–	–	–	·
O=C(CCc1ccc(Oc2cc([N+](=O)[O-])cc([N+](=O)[O-])c2)cc1)Nc1cccc(Cl)c1	–	–	–	–	100
O=C(CCN1CCN(CCO)CC1)Nc1ccc(OCc2ccccc2)cc1	–	–	–	–	61
Cc1cc(C)n(-c2nc(Nc3ccccc3C)nc(-n3nc(C)cc3C)n2)n1	–	–	–	70	–
COc1ccc(CN2C3CCCC2CC(NC(=O)Nc2ccccc2C)C3)cc1 (stereo not given)	–	–	–	–	85.0
COc1ccc(NC(=O)C2CCC(C(C)(C)C)CC2)cc1S(=O)(=O)N1CCCCC1 (stereo not given)	–	–	–	–	99
Cc1sc2c(c1C)c(=O)nc1scc(C)n12	–	·	·	·	–
O=C(CN1CCN(c2ccccn2)CC1)Nc1ccc(Oc2ccccc2)cc1	–	–	–	–	90
SMILES	Hsp70 activator	HSF1 inhib	HSF1 activator	T cruzi inh	L major viab
COc1nc(-c2ccccc2)ncc1S(=O)(=O)c1ccccc1	–	–	–	–	–
Cc1ccc(Cn2ncc3c(N4CCN(c5ccc(C)cc5)CC4)ncnc32)cc1	–	–	–	–	–
COc1ccc(CCC(=O)OCC(=O)Nc2ccccc2OC(F)F)cc1OC	–	–	–	–	–
CCCN(CC1CC1)c1nc(N)c(C#N)c(CC#N)c1C#N	–	–	72.2	–	–
Cc1ccc(S(=O)(=O)N2CCOCC2)cc1N/N=C(\C#N)c1nc2ccccc2[nH]1	–	–	–	–	–
COc1ccc(/C=C/C(=O)Nc2cc(C)nn2-c2nc3ccccc3[nH]2)cc1	–	–	190	55	–
CCC(CC)NCc1ccc2c(c1)c1ccccc1n2CC	–	–	–	–	95.5
Cc1ccc(Cc2cnc(NC(=O)c3cccs3)s2)cc1	–	–	65	–	–
O=c1oc2c(O)cccc2cc1-c1nc2ccccc2[nH]1	·	–	–	–	·
